{"data": "Measured values of several laboratories", "observed": "enzyme activity", "mode": "inhibitor", "MAP3K11": "Mitogen-activated protein kinase kinase kinase 11 (MAP3K11, Homo sapiens, UniProt Q16584)", "MAP3K1": "Mitogen-activated protein kinase kinase kinase 1 (MAP3K1, Homo sapiens, UniProt Q13233)", "HIPK1": "Homeodomain-interacting protein kinase 1 (HIPK1, Homo sapiens, UniProt Q86Z02)", "note": "Lines come from different studies, so protocols differ."}
{"Compound": "Cc1cnc(NC2CCOCC2)nc1-n1cnc(C(=O)NC(CN)c2cc(F)cc(Cl)c2)c1 (centres unmarked)", "target": "Hepatocyte growth factor receptor (MET, Homo sapiens, UniProt P08581, D1228N)", "test": "radiometric", "conditions": "1 µM", "remaining activity": "97%"}
{"Compound": "Cc1nn(CC(F)(F)F)cc1Nc1ncc(C2CC2)c(NCc2ccc(S(N)(=O)=O)cc2)n1", "target": "MAP3K11", "test": "radiometric", "conditions": "1 µM", "remaining activity": "89%"}
{"Compound": "COc1cc(Nc2cnc(C#N)c(O[C@H](C)CN(C)C)n2)ncc1-c1cnn(C)c1", "target": "MAP3K1", "test": "radiometric", "conditions": "10 µM", "remaining activity": "99%"}
{"Compound": "FC(F)c1nc2ccccc2n1-c1nc(N2CCOCC2)nc(N2CCOCC2)n1", "target": "MAP3K1", "conditions": "10 µM", "remaining activity": "92%"}
{"Compound": "O=C(O)c1ccc2c(c1)nc(Nc1ccc3ccccc3c1)c1ccncc12", "target": "HIPK1", "test": "radiometric", "conditions": "1 µM", "remaining activity": "13%"}
{"Compound": "O=C(NCCCNc1nc(Nc2cccc(CN3CCOCC3)c2)ncc1C1CC1)C1CCC1", "target": "MAP3K11", "test": "radiometric", "conditions": "1 µM", "remaining activity": "38%"}
{"Compound": "CCCOc1ccc(OC)c(F)c1C(=O)c1ccc(C(=O)N[C@@H]2CNC[C@H]2NC(=O)c2ccc3[nH]ncc3c2)cc1", "target": "Mitogen-activated protein kinase 1 (Mapk1, Mus musculus, UniProt P63085)", "conditions": "10 µM", "remaining activity": "100%"}
{"Compound": "COc1cccc(CCNc2nc3cc(C(=O)O)ccc3c3cnccc23)c1", "target": "HIPK1", "test": "radiometric", "conditions": "1 µM", "remaining activity": "16%"}
{"Compound": "Cc1ccc(C(=O)Nc2ccc(CN3CCN(C)CC3)c(C(F)(F)F)c2)cc1C#Cc1cnc2cccnn12", "target": "Serine/threonine-protein kinase 36 (STK36, Homo sapiens, UniProt Q9NRP7)", "conditions": "23.5 nM", "remaining activity": "100%"}
{"Compound": "CC(C)(O)[C@H]1CC[C@H](Nc2ccc3ncc(-c4cccc(C(F)(F)F)c4)n3n2)CC1", "target": "cAMP-dependent protein kinase catalytic subunit gamma (PRKACG, Homo sapiens, UniProt P22612)", "conditions": "1 µM", "remaining activity": "98.6%"}
{"Compound": "O=C(NCCCNc1ccnc(Nc2cccc(NC(=O)N3CCCC3)c2)n1)C1CCC1", "target": "MAP3K11", "test": "radiometric", "conditions": "1 µM", "remaining activity": "86%"}
